Data as given in ChEMBL document CHEMBL4834477, “Synthesis and biological evaluation of novel purinyl quinazolinone derivatives as PI3Kδ-specific inhibitors for the treatment of hematologic malignancies” (Bioorg Med Chem, 2021).
Activity calls are given as the source filed them. The rule behind the calls is not given here.

Experiments:
SU-DHL10 [1] = test: Induction of apoptosis in human SU-DHL-10 cells assessed as late apoptotic cells at 20 uM measured after 24 hrs by AnnexinV-FITC/PI staining based flowcytometry method (reference value: 3.48%); assay type: functional
In short: (§1)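 Cells exposed to 20 μM compound for 24 h, washed with cold PBS, and stained with Annexin V-FITC and propidium iodide for 15 min at room temperature. Viable, early apoptotic, late apoptotic and necrotic populations quantified by flow cytometry.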

[2] = AUC (last) in Sprague-Dawley rat at 3 mg/kg, po measured for 24 hrs by LC-MS/MS analysis; assay type: ADME, organism-based; parameters: route oral, time 24 hrs, dose 3 mg/kg; conditions: in vivo
In short: (§2)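 Sprague-Dawley rats dosed orally at 1 or 3 mg/kg, three animals per group. Blood sampled at 0.25, 0.5, 1, 2, 4, 8 and 24 h post-dose. Plasma separated by centrifugation, extracted and quantified by LC-MS/MS. PK parameters (Cmax, AUClast, Tmax, t1/2) derived by non-compartmental software.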

[3] = target: T1, Phosphatidylinositol 4,5-bisphosphate 3-kinase catalytic subunit delta isoform (Homo sapiens) (UniProt O00329); test: Inhibition of PI3Kdelta in human MOLT-4 cells assessed as inhibition of AKT phosphorylation at Thr308 residue at 1 to 5 uM measured after 3 hrs by western blot assay; assay type: cell-based; conditions: dose 1-5 µM
T1 sequence (whole entry): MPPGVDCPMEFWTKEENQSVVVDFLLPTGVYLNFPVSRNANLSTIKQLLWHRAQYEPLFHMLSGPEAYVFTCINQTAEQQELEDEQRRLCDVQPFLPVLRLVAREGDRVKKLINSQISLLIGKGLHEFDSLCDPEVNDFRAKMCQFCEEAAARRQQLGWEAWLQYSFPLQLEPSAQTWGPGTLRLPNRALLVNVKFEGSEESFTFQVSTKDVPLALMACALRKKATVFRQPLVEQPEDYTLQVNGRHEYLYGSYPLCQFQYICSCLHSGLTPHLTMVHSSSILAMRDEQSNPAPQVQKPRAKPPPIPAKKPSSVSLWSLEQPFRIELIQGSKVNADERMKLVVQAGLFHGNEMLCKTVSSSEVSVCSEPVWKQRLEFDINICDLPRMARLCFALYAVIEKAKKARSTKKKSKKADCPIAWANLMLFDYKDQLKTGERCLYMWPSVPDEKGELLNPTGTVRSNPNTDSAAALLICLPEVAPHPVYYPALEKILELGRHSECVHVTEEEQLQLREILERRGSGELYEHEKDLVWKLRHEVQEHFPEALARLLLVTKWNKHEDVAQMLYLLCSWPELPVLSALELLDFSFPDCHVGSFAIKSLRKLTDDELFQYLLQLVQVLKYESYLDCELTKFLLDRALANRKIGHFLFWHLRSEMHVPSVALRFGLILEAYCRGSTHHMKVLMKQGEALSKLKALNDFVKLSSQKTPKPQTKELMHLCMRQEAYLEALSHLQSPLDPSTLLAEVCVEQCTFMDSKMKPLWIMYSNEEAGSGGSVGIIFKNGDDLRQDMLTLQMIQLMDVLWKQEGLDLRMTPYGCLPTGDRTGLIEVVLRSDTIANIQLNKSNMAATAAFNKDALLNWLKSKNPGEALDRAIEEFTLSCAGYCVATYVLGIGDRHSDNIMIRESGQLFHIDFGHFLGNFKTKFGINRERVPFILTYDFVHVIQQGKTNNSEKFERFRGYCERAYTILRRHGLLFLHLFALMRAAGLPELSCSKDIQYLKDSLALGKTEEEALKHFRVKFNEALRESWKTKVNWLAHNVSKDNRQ
In short: (§3)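 Treatment lasted 3 h: SUDHL-5 at 1 μM, MOLT-4 at 5 μM. Cells washed twice in cold PBS and lysed. Proteins resolved on 10–12% SDS-PAGE and blotted to PVDF. Probed for p-AKT S473, p-AKT T308, p-S6 and p-4E-BP1, with β-actin as loading control.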

SU-DHL10 [4] = test: Induction of apoptosis in human SU-DHL-10 cells assessed as necrotic cells at 20 uM measured after 24 hrs by AnnexinV-FITC/PI staining based flowcytometry method (reference value: 0.2%); assay type: functional; in short: as §1
MOLT-4 [5] = test: Induction of apoptosis in human MOLT-4 cells assessed as viable cells at 20 uM measured after 24 hrs by AnnexinV-FITC/PI staining based flowcytometry method (reference value: 95.3%); assay type: functional; conditions: read-out: Activity; in short: as §1
MOLT-4 [6] = test: Induction of apoptosis in human MOLT-4 cells assessed as early apoptotic cells at 20 uM measured after 24 hrs by AnnexinV-FITC/PI staining based flowcytometry method (reference value: 2.04%); assay type: functional; in short: as §1
[7] = target: T1, Phosphatidylinositol 4,5-bisphosphate 3-kinase catalytic subunit delta isoform (Homo sapiens); test: Inhibition of PI3Kdelta in human MOLT-4 cells assessed as inhibition of AKT phosphorylation at Ser473 residue at 1 to 5 uM measured after 3 hrs by western blot assay; assay type: cell-based; conditions: dose 1-5 µM; in short: as §3
SU-DHL-5 = test: Antiproliferative activity against human SU-DHL-5 cells assessed as cell viability at 10 uM by CellTiter-Glo luminescent cell viability assay (reference value: 100%); assay type: functional; conditions: read-out: Activity
[8] = target: T1, Phosphatidylinositol 4,5-bisphosphate 3-kinase catalytic subunit delta isoform (Homo sapiens); test: Inhibition of PI3Kdelta in human SU-DHL-5 cells assessed as inhibition of AKT phosphorylation at Thr308 residue at 1 to 5 uM measured after 3 hrs by western blot assay; assay type: cell-based; conditions: dose 1-5 µM; in short: as §3
[9] = Toxicity in Balb/c nude mouse xenografted with human MOLT-4 cells assessed as changes in body weight at 10 mg/kg, po administered via gavage qd for 57 days; assay type: organism-based; conditions: in vivo, 1368 h, dose 10 mg/kg/day, time 57 day
In short: (§4)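 MOLT-4 cells (2×10^6 in 0.1 mL D-PBS) implanted subcutaneously on the back of BALB/c-nude mice. Once tumours grew, mice were dosed daily by oral gavage at 10 mg/kg for 57 consecutive days. Tumours measured by caliper, with volume = ½ × […]. Body weight was tracked over the same period.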

MOLT-4 [10] = test: Antiproliferative activity against human MOLT-4 cells assessed as cell viability at 20 uM by CellTiter-Glo luminescent cell viability assay (reference value: 100%); assay type: functional; conditions: read-out: Activity
MOLT-4 [11] = test: Antitumour activity against human MOLT-4 cells xenografted in Balb/c nude mouse assessed as inhibition of tumour growth at 10 mg/kg, po administered via gavage qd for 57 days; assay type: functional; conditions: dose 10.0 mg/kg/day, time 57.0 day; in short: as §4
[12] = Cmax in Sprague-Dawley rat at 3 mg/kg, po measured for 24 hrs by LC-MS/MS analysis; assay type: ADME, organism-based; parameters: route oral, time 24 hrs, dose 3 mg/kg; conditions: in vivo; in short: as §2
SU-DHL10 [13] = test: Induction of apoptosis in human SU-DHL-10 cells assessed as viable cells at 20 uM measured after 24 hrs by AnnexinV-FITC/PI staining based flowcytometry method (reference value: 90%); assay type: functional; conditions: read-out: Activity; in short: as §1
MOLT-4 [14] = test: Induction of apoptosis in human MOLT-4 cells assessed as late apoptotic cells at 20 uM measured after 24 hrs by AnnexinV-FITC/PI staining based flowcytometry method (reference value: 2.17%); assay type: functional; in short: as §1
SU-DHL10 [15] = test: Induction of apoptosis in human SU-DHL-10 cells assessed as early apoptotic cells at 20 uM measured after 24 hrs by AnnexinV-FITC/PI staining based flowcytometry method (reference value: 6.32%); assay type: functional; in short: as §1
[16] = Tmax in Sprague-Dawley rat at 3 mg/kg, po measured for 24 hrs by LC-MS/MS analysis; assay type: ADME, organism-based; conditions: in vivo; in short: as §2
[17] = Half life in Sprague-Dawley rat at 3 mg/kg, po measured for 24 hrs by LC-MS/MS analysis; assay type: ADME, organism-based; conditions: in vivo; in short: as §2
[18] = target: T1, Phosphatidylinositol 4,5-bisphosphate 3-kinase catalytic subunit delta isoform (Homo sapiens); test: Inhibition of PI3Kdelta in human SU-DHL-5 cells assessed as inhibition of AKT phosphorylation at Ser473 residue at 1 to 5 uM measured after 3 hrs by western blot assay; assay type: cell-based; conditions: dose 1-5 µM; in short: as §3
[19] = Cytotoxicity against human MRC5 cells assessed as inhibition of cell viability at 20 uM measured after 48 hrs by MTT assay; assay type: cell-based; conditions: read-out: INH
In short: (§5)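 MTT assay in MRC-5 cells seeded at 2×10^6 cells/mL. Compound given in 1% FBS EMEM for 48 h at 37 °C in CO2. MTT solution then added for 3 h at 37 °C. Medium removed and formazan dissolved in DMSO.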

MOLT-4 [20] = test: Induction of apoptosis in human MOLT-4 cells assessed as necrotic cells at 20 uM measured after 24 hrs by AnnexinV-FITC/PI staining based flowcytometry method (reference value: 0.51%); assay type: functional; in short: as §1
MRC5 = test: Cytotoxicity against human MRC5 cells assessed as inhibition of cell viability measured after 48 hrs by MTT assay; assay type: cell-based; conditions: MRC5, 48 h; in short: as §5

AUC(0-t) at 24 h [2]: 202 ng·h/mL
inhibition [3]: Active
inhibition [7]: Active
inhibition [8]: Active
Cmax [12]: 53 ng/mL
Tmax [16]: 0.5 h
half-life [17]: 2.7 h
inhibition [18]: Active
SMILES: CC[C@H](Nc1ncnc2[nH]cnc12)c1nc2cccc(F)c2c(=O)n1-c1ccccc1 [IDELALISIB]
Activity (SU-DHL10 [1]): 30.4%
Activity (SU-DHL10 [4]): 1.7%
viability at 20 µM (MOLT-4 [5]): 56.5%
Activity (MOLT-4 [6]): 19.2%
viability at 10 µM (SU-DHL-5): 41.3%
Activity [9]: Non-Toxic
viability at 20 µM (MOLT-4 [10]): 74.6%
inhibition (MOLT-4 [11]): Active
viability at 20 µM (SU-DHL10 [13]): 12.2%
Activity (MOLT-4 [14]): 22%
Activity (SU-DHL10 [15]): 55.7%
cytotoxicity at 48 h, 20 µM [19]: 18.4%
Activity (MOLT-4 [20]): 2.34%
IC50 (MRC5): > 100 µM
